Active and inactive are the calls of the source. No cut-off for these calls is given here.
What was measured:
[1] = molecular target: Heat shock protein HSP 90-alpha (Homo sapiens, UniProt P07900); assay: Displacement of GM-FITC from full-length recombinant human Hsp90-alpha after 4 hrs by fluorescence polarization assay
NCI-H460 = assay: Cytotoxicity against human NCI-H460 cells assessed as growth inhibition after 72 hrs by SRB assay; type: functional, cell-based; conditions: NCI-H460, 72 h
Summary of the method: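 NCI-H460 cells grown in RPMI-1640 with 10% heat-inactivated FBS, seeded at about 10% confluence and allowed 24 h recovery. Exposed to graded drug concentrations or solvent for 72 h. Surviving fraction measured by sulforhodamine B. IC50 is the concentration giving a 50% drop in cell number vs vehicle, from dose-response curve fitting; mean of n=4 with SD.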

[2] = molecular target: Heat shock protein HSP 90-beta (Homo sapiens) (UniProt P08238); assay: Inhibition of HSP90 in human A431 cells overexpressing EGFR assessed as downregulation of EGFR protein expression after 24 hrs by Western blot analysis; type: cell-based; conditions: A-431
Sequence of Heat shock protein HSP 90-beta (Homo sapiens) (P08238 whole entry): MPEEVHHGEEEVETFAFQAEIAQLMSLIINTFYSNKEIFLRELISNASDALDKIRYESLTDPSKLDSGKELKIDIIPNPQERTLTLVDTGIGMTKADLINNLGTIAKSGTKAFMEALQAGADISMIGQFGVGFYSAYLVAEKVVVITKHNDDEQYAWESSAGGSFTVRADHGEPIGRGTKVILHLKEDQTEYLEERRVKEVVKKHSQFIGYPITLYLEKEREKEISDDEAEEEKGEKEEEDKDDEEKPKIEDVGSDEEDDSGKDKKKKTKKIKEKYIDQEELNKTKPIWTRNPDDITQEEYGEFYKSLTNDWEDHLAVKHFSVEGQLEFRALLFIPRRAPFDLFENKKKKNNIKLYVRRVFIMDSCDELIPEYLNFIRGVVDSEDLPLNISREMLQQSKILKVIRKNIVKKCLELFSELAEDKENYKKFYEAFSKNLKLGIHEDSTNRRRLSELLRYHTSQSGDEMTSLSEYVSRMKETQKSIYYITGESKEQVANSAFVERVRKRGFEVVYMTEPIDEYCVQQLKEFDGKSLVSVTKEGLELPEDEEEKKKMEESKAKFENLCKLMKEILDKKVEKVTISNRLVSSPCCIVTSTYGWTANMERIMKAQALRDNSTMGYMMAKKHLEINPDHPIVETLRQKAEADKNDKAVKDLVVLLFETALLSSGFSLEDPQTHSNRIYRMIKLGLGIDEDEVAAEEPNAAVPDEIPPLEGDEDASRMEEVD
Summary of the method: (§1)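 A431 cells treated 24 h after seeding for 24 h over a concentration range; 17-DMAG 0.2 µM as reference. Cells lysed in RIPA buffer with protease and phosphatase inhibitors, protein measured by Bradford. Equal protein run on SDS-PAGE and blotted to nitrocellulose, then probed for EGFR, Cdk4, Akt, Hsp70 and actin. ECL detection; densitometry normalized to β-actin. Run at least twice.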

[3] = molecular target: Heat shock protein HSP 90-beta (Homo sapiens) (UniProt P08238); assay: Inhibition of HSP90 in human A431 cells overexpressing EGFR assessed as downregulation of CDK4 protein expression after 24 hrs by Western blot analysis; type: cell-based; conditions: A-431; summary of the method: as §1
[4] = molecular target: Heat shock protein HSP 90-beta (Homo sapiens) (UniProt P08238); assay: Inhibition of HSP90 in human A431 cells overexpressing EGFR assessed as downregulation of AKT protein expression after 24 hrs by Western blot analysis; type: cell-based; conditions: A-431; summary of the method: as §1
[5] = molecular target: Heat shock protein HSP 90-beta (Homo sapiens) (UniProt P08238); assay: Inhibition of HSP90 in human A431 cells overexpressing EGFR assessed as induction of HSP70 protein expression after 24 hrs by Western blot analysis; type: cell-based; conditions: A-431; summary of the method: as §1
A-431 = assay: Antitumor activity against human A431 cells overexpressing EGFR xenografted in CD-1 nude mouse assessed as tumor growth inhibition at 8 mg/kg, ip administered as q4d/week for 2 weeks starting 3 days after tumor injection measured on day 5 post last dose relative to vehicle-treated control; type: functional; conditions: A-431, ip, route intraperitoneal, read-out: TGI
Summary of the method: (§2)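 Female athymic nude mice, 5-6 weeks old, inoculated s.c. in right flank with 5 × 10^6 exponentially growing tumor cells. Intraperitoneal dosing in 10 mL/kg, starting 3 days post-implant. Tumor volume = d²·D/2 from calipered shortest and longest diameters, measured biweekly. TVI% = 100 − (mean TV treated/mean TV control × 100), scored 5 days after last dose. Mann-Whitney test vs vehicle group; 8 mice per group.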

[6] = Antitumor activity against human GTL16 cells overexpressing c-Met xenografted in CD-1 nude mouse assessed as tumor growth inhibition at 5 mg/kg, ip administered as q4d/week for 2 weeks starting 3 days after tumor injection measured on day 5 post last dose relative to vehicle-treated control; type: functional; conditions: GTL 16, ip, route intraperitoneal, read-out: TGI; summary of the method: as §2
Mus musculus [7] = assay: Toxicity in CD-1 nude mouse xenografted with human A431 cells overexpressing EGFR assessed as body weight loss at 8 mg/kg, ip administered as q4d/week for 2 weeks starting 3 days after tumor injection measured on day 5 post last dose relative to vehicle-treated control; type: organism-based, A-431; set-up: dose 8 mg/kg, route intraperitoneal; conditions: in vivo
Summary of the method: (§3)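 Female athymic nude mice carrying s.c. xenografts, dosed i.p. (mg/10 mL/kg per administration) starting 3 days after tumor injection. BWL% = 100 − (mean BW day x/mean BW day 1 × 100), day 1 being the first treatment day. Maximum BWL% recorded. Lethal toxicity counted as deaths before the first control death.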

Mus musculus [8] = assay: Toxicity in CD-1 nude mouse xenografted with human GTL16 cells overexpressing c-Met assessed as body weight loss at 5 mg/kg, ip administered as q4d/week for 2 weeks starting 3 days after tumor injection measured on day 5 post last dose relative to vehicle-treated control; type: organism-based; set-up: dose 5 mg/kg, route intraperitoneal; conditions: in vivo; summary of the method: as §3
Mus musculus [9] = assay: Toxicity in CD-1 nude mouse xenografted with human A431 cells overexpressing EGFR assessed as mortality at 8 mg/kg, ip administered as q4d/week for 2 weeks starting 3 days after tumor injection measured on day 5 post last dose relative to vehicle-treated control; type: organism-based, A-431; set-up: dose 8 mg/kg, route intraperitoneal; conditions: in vivo
Summary of the method: (§4)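 S.c. right-flank xenografts, 5 × 10^6 cells, in female athymic nude mice 5-6 weeks old. Intraperitoneal dosing in 10 mL/kg from day 3 post-implant. Lethal toxicity counted as deaths in treated mice occurring before the first control mouse died, reported as dead/treated (8 per group). Body weight loss was also tracked from the first treatment day.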

Mus musculus [10] = assay: Toxicity in CD-1 nude mouse xenografted with human GTL16 cells overexpressing c-Met assessed as mortality at 5 mg/kg, ip administered as q4d/week for 2 weeks starting 3 days after tumor injection measured on day 5 post last dose relative to vehicle-treated control; type: organism-based; set-up: dose 5 mg/kg, route intraperitoneal; conditions: in vivo; summary of the method: as §4
Mus musculus [11] = assay: (§5) In vivo inhibition of HSP90 in human A431 cells overexpressing EGFR xenografted in CD-1 nude mouse assessed as downregulation of EGFR protein expression at 8 mg/kg, ip administered as q4d/week for 2 weeks starting 3 days after tumor injection measured at 2 hrs post last dose by Western blot analysis; type: functional, organism-based; set-up: dose 8 mg/kg; conditions: A-431
Summary of the method: (§6)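 Nude-mouse s.c. xenografts given i.p. compound from day 3. Tumors excised 2 h (A431) or 6 h (GTL-16) after last dose and homogenized in tissue protein extraction reagent with 10 µg/ml protease inhibitor cocktail. Whole lysates analysed by Western blot with actin as loading control; two tumor samples per group shown.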

Mus musculus [12] = assay: (§7) In vivo inhibition of HSP90 in human A431 cells overexpressing EGFR xenografted in CD-1 nude mouse assessed as downregulation of AKT protein expression at 8 mg/kg, ip administered as q4d/week for 2 weeks starting 3 days after tumor injection measured at 2 hrs post last dose by Western blot analysis; type: functional, organism-based; set-up: dose 8 mg/kg; conditions: A-431; summary of the method: as §6
Mus musculus [13] = assay: (§8) In vivo inhibition of HSP90 in human A431 cells overexpressing EGFR xenografted in CD-1 nude mouse assessed as downregulation of CDK4 protein expression at 8 mg/kg, ip administered as q4d/week for 2 weeks starting 3 days after tumor injection measured at 2 hrs post last dose by Western blot analysis; type: functional, organism-based; set-up: dose 8 mg/kg; conditions: A-431; summary of the method: as §6
Mus musculus [14] = assay: In vivo inhibition of HSP90 in human A431 cells overexpressing EGFR xenografted in CD-1 nude mouse assessed as induction of HSP70 protein expression at 8 mg/kg, ip administered as q4d/week for 2 weeks starting 3 days after tumor injection measured at 2 hrs post last dose by Western blot analysis; type: functional, organism-based; set-up: dose 8 mg/kg; conditions: A-431; summary of the method: as §6
Mus musculus [15] = assay: as §5, with “human GTL16” for “human A431”, “overexpressing c-Met” for “overexpressing EGFR”, “of c-Met” for “of EGFR”, “at 6” for “at 2”; type: functional, organism-based; set-up: dose 8 mg/kg; summary of the method: as §6
Mus musculus [16] = assay: as §7, with “human GTL16” for “human A431”, “overexpressing c-Met” for “overexpressing EGFR”, “at 6” for “at 2”; type: functional, organism-based; set-up: dose 8 mg/kg; summary of the method: as §6
Mus musculus [17] = assay: as §8, with “human GTL16” for “human A431”, “overexpressing c-Met” for “overexpressing EGFR”, “at 6” for “at 2”; type: functional, organism-based; set-up: dose 8 mg/kg; summary of the method: as §6
Mus musculus [18] = assay: In vivo inhibition of HSP90 in human GTL16 cells overexpressing c-Met xenografted in CD-1 nude mouse assessed as induction of HSP70 protein expression at 8 mg/kg, ip administered as q4d/week for 2 weeks starting 3 days after tumor injection measured at 6 hrs post last dose by Western blot analysis; type: functional, organism-based; set-up: dose 8 mg/kg; summary of the method: as §6

CCNC(=O)c1nnn(-c2cc(C(C)C)c(O)cc2O)c1-c1ccc(CN2CCCC(O)C2)cc1 (stereo not given)
IC50 [1]: 23 nM
IC50 (NCI-H460): 62 nM
inhibition [2]: Dose-dependent effect
inhibition [3]: Dose-dependent effect
inhibition [4]: Dose-dependent effect
inhibition [5]: Dose-dependent effect
inhibition in vivo at 8 mg/kg (A-431): 45%
inhibition in vivo at 5 mg/kg [6]: 42%
Imax (Mus musculus [7]): 7%
Imax (Mus musculus [8]): 17%
Activity (Mus musculus [9]): Non-toxic
Activity (Mus musculus [10]): Non-toxic
inhibition (Mus musculus [11]): Active
inhibition (Mus musculus [12]): Active
inhibition (Mus musculus [13]): Active
inhibition (Mus musculus [14]): Active
inhibition (Mus musculus [15]): Active
inhibition (Mus musculus [16]): Active
inhibition (Mus musculus [17]): Active
inhibition (Mus musculus [18]): Active
